Measurements taken from ChEMBL document CHEMBL1136740, “New active series of growth hormone secretagogues” (J Med Chem, 2003).
Non-standard residues stand in square brackets, D forms with d. Residues, ends and D or L forms follow the SMILES beside them. dTrp(2-Me) = Cc1[nH]c2ccccc2c1C[C@@H](N)C(=O)O; Aib = CC(C)(N)C(=O)O

Assays:
Rattus norvegicus = experiment: Ratio of GH release stimulated by 300 ug/kg of compound to that of GH release stimulated by 300 ug/kg of hexarelin in infant rat (sc injection); type: functional
How it was run: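 Male 10-day-old Sprague-Dawley pups, about 25 g, eight per group. Dosed sc at 300 µg/kg, with solvent as DMSO at final 1:300 dilution. Killed by decapitation 15 min later; trunk-blood plasma GH measured by RIA against the NIDDK rat standard, in ng/mL. Response compared with hexarelin at the same dose.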

[1] = target: T1, Growth hormone secretagogue receptor type 1 (Homo sapiens, UniProt Q92847); experiment: Binding affinity towards cloned human Growth hormone secretagogue receptor type I in LLC PK-1 cells using [125I][His9]-ghrelin as radioligand; type: cell-based
[2] = target: T1, Growth hormone secretagogue receptor type 1; experiment: Binding affinity towards human pituitary Growth hormone secretagogue receptor using [125I][Tyr4]-ghrelin as radioligand
Canis familiaris = experiment: Concentration in dogs after oral administration at dose of 1 mg/kg after 180 min.; type: ADME, organism-based, Canis lupus familiaris; parameters: dose 1 mg/kg, route oral; conditions: dog, in vivo, 3 h
How it was run: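 Beagle dogs (4–6, 2–3 years, 11–15 kg, both sexes) dosed 1 mg/kg through an oral-gastric cannula in randomized sequence. Blood drawn from the cephalic vein at −20 min, then at 15–180 min into EDTA tubes. Plasma GH measured by canine GH RIA (sensitivity 0.4 ng/mL). Peak GH and AUC0–180 min by trapezoid method reported as mean ± SEM; sexes pooled.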

[3] = Stimulating GH secretion in dogs after oral administration at dose of 1 mg/kg

T1 sequence (Q92847 whole entry): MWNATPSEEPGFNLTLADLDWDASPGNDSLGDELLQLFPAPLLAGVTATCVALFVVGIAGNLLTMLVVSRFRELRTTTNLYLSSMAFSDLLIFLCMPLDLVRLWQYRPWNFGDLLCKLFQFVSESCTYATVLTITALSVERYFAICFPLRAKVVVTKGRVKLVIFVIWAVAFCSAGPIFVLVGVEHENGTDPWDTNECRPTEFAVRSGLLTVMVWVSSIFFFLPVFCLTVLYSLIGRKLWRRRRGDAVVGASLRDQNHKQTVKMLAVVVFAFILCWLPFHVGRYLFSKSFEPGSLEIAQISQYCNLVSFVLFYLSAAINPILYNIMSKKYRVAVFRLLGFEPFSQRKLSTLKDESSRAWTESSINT

IC50 [1] [nM] | IC50 [2] [nM] | GH AUC 0-180 (Canis familiaris) [µg·min/L] | GH peak [3] [µg/L] | Structure (SMILES) | Ratio (Rattus norvegicus)
 |  |  |  | CNC(C)(C)C(=O)N[C@H](Cc1c[nH]c2ccccc12)C(=O)N[C@@H](Cc1c[nH]c2ccccc12)N(C)C(C)=O | 0.2
 |  |  |  | CC(C)(N)C(=O)N[C@H](Cc1c[nH]c2ccccc12)C(=O)N[C@H](Cc1c[nH]c2ccccc12)NC(=O)Cc1ccccc1 | 0.11
535 | 59.8 |  |  | CC(C)CC(=O)N[C@@H](Cc1c[nH]c2ccccc12)NC(=O)[C@@H](Cc1c[nH]c2ccccc12)NC(=O)C(C)(C)N | 0.24
 |  |  |  | CN(C)C(C)(C)C(=O)N[C@H](Cc1c[nH]c2ccccc12)C(=O)N[C@H](Cc1c[nH]c2ccccc12)NC=O | 0.69
1160 | 391 |  |  | O=CN[C@@H](Cc1c[nH]c2ccccc12)NC(=O)[C@@H](Cc1c[nH]c2ccccc12)NC(=O)C1CCNCC1 | 0.82
 |  |  |  | CN[C@H](Cc1c[nH]c2ccccc12)C(=O)N[C@H](Cc1c[nH]c2ccccc12)NC=O | 0.09
 |  |  |  | CC(C)(N)C(=O)N[C@H](Cc1c[nH]c2ccccc12)C(=O)N[C@H](Cc1c[nH]c2ccccc12)NC(=O)Cc1c[nH]c2ccccc12 | 0.16
123 | 22.9 | 675.35 | 5.5 | CC(C)(N)C(=O)N[C@H](Cc1c[nH]c2ccccc12)C(=O)N[C@H](Cc1c[nH]c2ccccc12)NC=O [MACIMORELIN] | 1.31
228 | 3850 |  |  | CC(=O)N[C@@H](Cc1c[nH]c2ccccc12)NC(=O)[C@@H](Cc1c[nH]c2ccccc12)NC(=O)C(C)(C)N | 0.77
460 | 185 |  |  | CCC(=O)N[C@@H](Cc1c[nH]c2ccccc12)NC(=O)[C@@H](Cc1c[nH]c2ccccc12)NC(=O)C(C)(C)N | 0.69
 |  |  |  | CNC(C)(C)C(=O)N[C@H](Cc1c[nH]c2ccccc12)C(=O)N[C@H](Cc1c[nH]c2ccccc12)NC(=O)CCC1CCCCC1 | 0.16
 |  |  |  | CNC(C)(C)C(=O)N[C@H](Cc1c[nH]c2ccccc12)C(=O)N[C@H](Cc1c[nH]c2ccccc12)N(C)C(C)=O | 1.21
 |  |  |  | O=CN[C@@H](Cc1c[nH]c2ccccc12)NC(=O)[C@@H](Cc1c[nH]c2ccccc12)NS(=O)(=O)c1ccccc1 | 0.14
 |  |  |  | Cc1[nH]c2ccccc2c1C[C@@H](NC(=O)[C@@H](N)Cc1c[nH]cn1)C(=O)N[C@@H](C)C(=O)N[C@@H](Cc1c[nH]c2ccccc12)C(=O)N[C@H](Cc1ccccc1)C(=O)N[C@@H](CCCCN)C(N)=O [EXAMORELIN] (H-H[dTrp(2-Me)]AW[dF]K-NH2) | 1
29.5 | 25.6 | 262.43 |  | CNC(C)(C)C(=O)N[C@H](Cc1c[nH]c2ccccc12)C(=O)N(C)[C@H](Cc1c[nH]c2ccccc12)NC(C)=O | 
286 | 12 |  |  | Cc1[nH]c2ccccc2c1C[C@@H](NC(=O)[C@H](Cc1c[nH]cn1)NC(=O)[C@H](C)NC(=O)[C@@H](N)Cc1ccc(O)cc1)C(=O)N[C@@H](C)C(=O)N[C@@H](Cc1c[nH]c2ccccc12)C(=O)N[C@H](Cc1ccccc1)C(=O)N[C@@H](CCCCN)C(N)=O (H-YAH[dTrp(2-Me)]AW[dF]K-NH2) | 
 |  |  |  | CC(=O)N[C@@H](Cc1c[nH]c2ccccc12)NC(=O)[C@@H](Cc1c[nH]c2ccccc12)NC(C)=O | 0.13
 |  |  |  | CC(=O)N[C@@H](Cc1c[nH]c2ccccc12)N(C)C(=O)[C@@H](Cc1c[nH]c2ccccc12)NC(=O)C(C)(C)N | 0.65
 |  |  |  | CNC(C)(C)C(=O)N[C@H](Cc1c[nH]c2ccccc12)C(=O)N[C@](C)(Cc1c[nH]c2ccccc12)NC(C)=O | 1
 |  |  |  | CNC(C)(C)C(=O)N[C@H](Cc1c[nH]c2ccccc12)C(=O)N[C@H](Cc1c[nH]c2ccccc12)NC(=O)Cc1ccccc1 | 0.16
 |  |  |  | CC(=O)N[C@@H](Cc1c[nH]c2ccccc12)NC(=O)[C@@H](Cc1c[nH]c2ccccc12)NC(=O)C1(N)CCNCC1 | 0.46
 |  |  |  | Cc1[nH]c2ccccc2c1C[C@@H](NC(=O)[C@@H](Cc1c(C)[nH]c2ccccc12)NC(=O)C(C)(C)N)C(N)=O (H-[Aib]-[dTrp(2-Me)]-[dTrp(2-Me)]-NH2) | 0.89
 |  |  |  | CS(=O)(=O)N[C@H](Cc1c[nH]c2ccccc12)C(=O)N[C@H](Cc1c[nH]c2ccccc12)NC=O | 0.09
 |  |  |  | CNC(C)(C)C(=O)N[C@H](Cc1c[nH]c2ccccc12)C(=O)N[C@H](Cc1c[nH]c2ccccc12)NC(=O)C1CCCCN1 (some centres undefined) | 0.85

IC50 [1] [nM] | IC50 [2] [nM] | GH AUC 0-180 (Canis familiaris) [µg·min/L] | GH peak [3] [µg/L] | Structure (SMILES) | Ratio (Rattus norvegicus)
 |  |  |  | Cc1[nH]c2ccccc2c1C[C@H](NC=O)NC(=O)[C@@H](Cc1c(C)[nH]c2ccccc12)NC(=O)C(C)(C)N | 0.08
397 | 213 |  |  | CNC(C)(C)C(=O)N[C@H](Cc1c[nH]c2ccccc12)C(=O)N[C@H](Cc1c[nH]c2ccccc12)NC(=O)CC(C)C | 0.1
162 | 16.9 | 79.54 |  | CCNC(=O)N[C@@H](Cc1c[nH]c2ccccc12)NC(=O)[C@@H](Cc1c[nH]c2ccccc12)NC(=O)C(C)(C)N | 
 |  |  |  | CC(C)(N)C(=O)N[C@@H](Cc1c[nH]c2ccccc12)C(=O)N[C@@H](Cc1c[nH]c2ccccc12)NC=O | 0.08
 |  | 544.55 |  | CC(C)(N)C(=O)N[C@H](COCc1ccccc1)C(=O)N1CCC2(CC1)CN(S(C)(=O)=O)c1ccccc12 [IBUTAMOREN] | 
 |  |  |  | CC(C)(N)C(=O)N[C@@H](Cc1c[nH]c2ccccc12)C(=O)N[C@H](Cc1c[nH]c2ccccc12)NC=O | 0.07
337 | 1790 |  |  | NC1(C(=O)N[C@H](Cc2c[nH]c3ccccc23)C(=O)N[C@H](Cc2c[nH]c3ccccc23)NC=O)CCNCC1 | 0.95
 |  |  |  | CC(C)(N)C(=O)N[C@H](Cc1c[nH]c2ccccc12)C(=O)N[C@](C)(Cc1c[nH]c2ccccc12)NC=O | 0.91
 |  |  |  | CC(C)(N)C(=O)N[C@](C)(Cc1c[nH]c2ccccc12)C(=O)N[C@H](Cc1c[nH]c2ccccc12)NC=O | 0.12
 |  |  |  | CC(C)(N)C(=O)N[C@H](Cc1c[nH]c2ccccc12)C(=O)N[C@H](Cc1c[nH]c2ccccc12)NC(=O)CCC1CCCCC1 | 0.15
22.7 | 39 |  |  | CNC(C)(C)C(=O)N[C@H](Cc1c[nH]c2ccccc12)C(=O)N[C@H](Cc1c[nH]c2ccccc12)NC=O | 0.64
116 | 21.5 | 87.06 |  | CC(C)(N)C(=O)N[C@H](Cc1c[nH]c2ccccc12)C(=O)N[C@H](Cc1c[nH]c2ccccc12)NC(=O)C1CCCCN1 (some centres undefined) | 
440 | 20.1 |  |  | CC(=O)N[C@@H](Cc1c[nH]c2ccccc12)NC(=O)[C@@H](Cc1c[nH]c2ccccc12)NC(=O)C(C)(C)N(C)C | 0.15
 |  |  |  | CC(C)(N)C(=O)N[C@H](Cc1c[nH]c2ccccc12)C(=O)N[C@@H](Cc1c[nH]c2ccccc12)NC=O | 0.28
 |  |  |  | CNC(C)(C)C(=O)N[C@H](Cc1c[nH]c2ccccc12)C(=O)N[C@H](Cc1c[nH]c2ccccc12)NC(=O)Cc1c[nH]c2ccccc12 | 0.17
807 | > 10000 |  |  | CC(=O)N[C@@H](Cc1c[nH]c2ccccc12)NC(=O)[C@@H](Cc1c[nH]c2ccccc12)NC(=O)C1CCNCC1 | 0.53
 |  |  |  | Cc1[nH]c2ccccc2c1C[C@@H](NC=O)NC(=O)[C@@H](Cc1c(C)[nH]c2ccccc12)NC(=O)C(C)(C)N | 0.12
122 | 16.2 |  |  | CCOC(=O)N[C@@H](Cc1c[nH]c2ccccc12)NC(=O)[C@@H](Cc1c[nH]c2ccccc12)NC(=O)C(C)(C)N | 0.2
 |  |  |  | CC(C)CC(=O)N[C@H](Cc1c[nH]c2ccccc12)C(=O)N[C@H](Cc1c[nH]c2ccccc12)NC=O | 0.09
 | 18 |  |  | Cc1[nH]c2ccccc2c1C[C@@H](NC(=O)[C@@H](N)Cc1cnc[nH]1)C(=O)N[C@@H](C)C(=O)N[C@@H](Cc1c[nH]c2ccccc12)C(=O)N[C@H](Cc1ccccc1)C(=O)N[C@@H](CCCCN)C(N)=O [EXAMORELIN] (H-H[dTrp(2-Me)]AW[dF]K-NH2) | 
58 | 74 | 85.85 | 1.1 | CNC(C)(C)C(=O)N[C@H](Cc1c[nH]c2ccccc12)C(=O)N[C@H](Cc1c[nH]c2ccccc12)NC(C)=O | 1.38
167 | > 10000 |  |  | CCC(=O)N[C@@H](Cc1c[nH]c2ccccc12)NC(=O)[C@@H](Cc1c[nH]c2ccccc12)NC(=O)C(C)(C)NC | 0.93
 |  |  |  | CC(=O)N[C@@H](Cc1c[nH]c2ccccc12)NC(=O)[C@@H](Cc1c[nH]c2ccccc12)NC(=O)CC(C)C | 0.11
